Experimental data as given in ChEMBL document CHEMBL2169744, “Discovery and optimization of potent and selective imidazopyridine and imidazopyridazine mTOR inhibitors” (Bioorg Med Chem Lett, 2012).
In brackets after ≈: the same amount, converted by molar mass. Activity calls are given as the source filed them. The rule behind the calls is not given here.

Experiments:
[1] = Solubility of the compound in 0.01 N HCl; type: physicochemical
[2] = Oral bioavailability in rat at 1 mg/kg; type: ADME, organism-based; settings: in vivo
[3] = Efflux ratio of apparent permeability from basal to apical to apical to basal side of pig LLC-PK1 cells; type: ADME, cell-based, Sus scrofa
[4] = Apparent permeability from apical to basal side of pig LLC-PK1 cells; type: ADME, cell-based, Sus scrofa
[5] = biological target: Serine/threonine-protein kinase mTOR (Homo sapiens, UniProt P42345); assay: Inhibition of mTOR by LanthaScreen assay
[6] = Solubility of the compound in phosphate buffered saline; type: physicochemical
[7] = Apparent permeability from basal to apical side of pig LLC-PK1 cells; type: ADME, cell-based, Sus scrofa
[8] = Solubility of the compound in simulated intestinal fluid; type: physicochemical
[9] = Inhibition of mTORC1-mediated pS6 Ser240/244-phosphorylation in human U87MG cells; type: cell-based, U-87MG ATCC; settings: U-87 MG
Outline: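 Cell assay in U87MG cells measuring phosphorylation of the mTOR substrate S6 (S240/244), n ≥ 2.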

[10] = (§1) Clearance in rat at 0.5 mg/kg, iv; type: ADME, organism-based; parameters: dose 0.5 mg/kg, route intravenous; settings: in vivo
[11] = Oral bioavailability in rat at 4 mg/kg; type: ADME, organism-based; settings: in vivo
[12] = Inhibition of mTORC1-mediated 4EBP1-phosphorylation in human U87 cells; type: cell-based, U-87MG ATCC; settings: Homo sapiens, U-87 MG; read-out: IC50
[13] = biological target: Phosphatidylinositol 4,5-bisphosphate 3-kinase catalytic subunit alpha isoform (Homo sapiens, UniProt P42336); assay: Inhibition of PI3Kalpha by AlphaScreen assay
Sequence of Phosphatidylinositol 4,5-bisphosphate 3-kinase catalytic subunit alpha isoform (P42336 whole entry, canonical isoform): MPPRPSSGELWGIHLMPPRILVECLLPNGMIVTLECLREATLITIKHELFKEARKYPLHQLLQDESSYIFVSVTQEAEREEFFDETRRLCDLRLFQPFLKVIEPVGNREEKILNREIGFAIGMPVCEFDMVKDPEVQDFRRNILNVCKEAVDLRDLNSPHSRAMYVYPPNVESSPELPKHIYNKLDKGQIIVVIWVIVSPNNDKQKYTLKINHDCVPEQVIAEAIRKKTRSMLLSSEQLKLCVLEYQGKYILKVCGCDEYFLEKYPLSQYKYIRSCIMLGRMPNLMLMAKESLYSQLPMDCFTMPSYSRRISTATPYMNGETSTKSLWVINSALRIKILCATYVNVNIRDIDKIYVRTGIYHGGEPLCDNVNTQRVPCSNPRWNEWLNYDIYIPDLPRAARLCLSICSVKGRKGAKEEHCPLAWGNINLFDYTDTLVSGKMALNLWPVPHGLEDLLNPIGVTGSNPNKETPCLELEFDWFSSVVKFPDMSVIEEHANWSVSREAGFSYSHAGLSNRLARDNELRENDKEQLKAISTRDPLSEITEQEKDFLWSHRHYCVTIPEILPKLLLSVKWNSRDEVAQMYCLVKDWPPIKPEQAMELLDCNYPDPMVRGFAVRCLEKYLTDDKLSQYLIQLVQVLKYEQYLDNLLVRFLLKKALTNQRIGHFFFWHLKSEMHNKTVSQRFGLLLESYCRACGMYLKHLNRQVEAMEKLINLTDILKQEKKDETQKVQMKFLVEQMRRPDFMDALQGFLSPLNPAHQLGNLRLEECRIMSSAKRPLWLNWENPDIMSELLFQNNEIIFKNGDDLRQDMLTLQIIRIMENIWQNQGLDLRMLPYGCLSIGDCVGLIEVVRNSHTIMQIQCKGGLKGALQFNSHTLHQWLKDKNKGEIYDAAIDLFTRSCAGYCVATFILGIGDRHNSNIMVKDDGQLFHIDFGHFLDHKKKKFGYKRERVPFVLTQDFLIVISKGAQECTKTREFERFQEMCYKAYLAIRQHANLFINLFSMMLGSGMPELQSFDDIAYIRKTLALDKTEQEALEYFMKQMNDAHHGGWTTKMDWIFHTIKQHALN

[14] = Half life in rat at 0.5 mg/kg, iv; type: ADME, organism-based; parameters: dose 0.5 mg/kg, route intravenous; settings: in vivo
[15] = Volume of distribution at steady state in rat at 0.5 mg/kg, iv; type: ADME, organism-based; parameters: dose 0.5 mg/kg, route intravenous; settings: in vivo, read-out: Vdss
Rattus norvegicus [16] = assay: as §1; type: ADME, organism-based; parameters: dose 0.5 mg/kg, route intravenous; settings: in vivo
Rattus norvegicus [17] = assay: (§2) AUC in rat at 0.5 mg/kg, iv; type: ADME, organism-based, Plasma; parameters: dose 0.5 mg/kg, route intravenous; settings: in vivo
[18] = Oral bioavailability in rat at 5 mg/kg; type: ADME, organism-based; settings: in vivo
Outline: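 Rat oral PK at 5.0 mpk in 1% Tween 80, 2% HPMC, 97% H2O, pH 2.2 (methanesulfonic acid).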

[19] = Plasma protein binding in rat at 5 mg/kg, po; type: ADME, organism-based; parameters: dose 5 mg/kg, route oral; settings: read-out: PPB (converted)
Mus musculus [20] = assay: Inhibition of mTORC1 in po dosed mouse assessed as inhibition of HGF-induced pS6-phosphorylation in liver tissue at 100 mg/kg, po measured at >8 hrs; type: functional, organism-based; parameters: dose 100 mg/kg
Outline: (§3)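 Time course in mouse liver: single oral dose of 100 mg/kg, sampled at 3, 6, 8 and 24 h. Inhibition of HGF-induced pAKT (S473 and T308) and pS6 in liver tissue measured against vehicle controls.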

[21] = Clearance in human liver microsomes; type: ADME, Microsome; settings: read-out: CLH
[22] = as §2; type: ADME, organism-based, Plasma; parameters: dose 0.5 mg/kg, route intravenous; settings: plasma
[23] = Clearance in rat liver microsomes; type: ADME, Microsome; settings: read-out: CLH
Mus musculus [24] = organism: Mus musculus; assay: animal or person; settings: Liver, 6 h
[25] = biological target: Phosphatidylinositol 4,5-bisphosphate 3-kinase catalytic subunit beta isoform (Homo sapiens, UniProt P42338); assay: Inhibition of PI3Kbeta by AlphaScreen assay
Sequence of Phosphatidylinositol 4,5-bisphosphate 3-kinase catalytic subunit beta isoform (P42338 whole entry, canonical isoform): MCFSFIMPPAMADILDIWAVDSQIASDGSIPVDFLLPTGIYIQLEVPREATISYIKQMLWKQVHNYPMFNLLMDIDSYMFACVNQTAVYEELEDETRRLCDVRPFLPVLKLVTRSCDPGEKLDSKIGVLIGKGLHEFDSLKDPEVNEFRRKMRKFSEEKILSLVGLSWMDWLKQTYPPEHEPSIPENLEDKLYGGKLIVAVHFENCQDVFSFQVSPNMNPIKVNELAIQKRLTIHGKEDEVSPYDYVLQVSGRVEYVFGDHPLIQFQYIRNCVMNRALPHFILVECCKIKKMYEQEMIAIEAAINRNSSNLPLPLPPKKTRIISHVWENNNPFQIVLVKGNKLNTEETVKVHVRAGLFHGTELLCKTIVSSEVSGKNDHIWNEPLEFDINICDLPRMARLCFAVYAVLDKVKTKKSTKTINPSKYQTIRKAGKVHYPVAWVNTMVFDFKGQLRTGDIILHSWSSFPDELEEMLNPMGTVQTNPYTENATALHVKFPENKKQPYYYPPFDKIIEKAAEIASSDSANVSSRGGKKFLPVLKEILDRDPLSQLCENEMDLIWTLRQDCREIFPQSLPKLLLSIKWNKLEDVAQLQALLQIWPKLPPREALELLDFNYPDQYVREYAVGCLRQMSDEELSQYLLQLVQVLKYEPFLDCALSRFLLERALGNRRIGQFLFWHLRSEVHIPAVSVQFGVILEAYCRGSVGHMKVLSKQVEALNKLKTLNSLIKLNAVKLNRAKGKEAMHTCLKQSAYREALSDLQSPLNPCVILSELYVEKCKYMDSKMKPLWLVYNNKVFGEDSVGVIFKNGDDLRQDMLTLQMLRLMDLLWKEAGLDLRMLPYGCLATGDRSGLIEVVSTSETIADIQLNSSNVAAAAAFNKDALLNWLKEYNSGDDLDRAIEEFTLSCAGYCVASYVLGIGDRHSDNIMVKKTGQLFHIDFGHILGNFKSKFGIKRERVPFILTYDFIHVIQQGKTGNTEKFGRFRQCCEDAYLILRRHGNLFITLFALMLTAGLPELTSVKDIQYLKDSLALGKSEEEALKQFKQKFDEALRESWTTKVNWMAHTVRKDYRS

[26] = Drug excretion in po dosed Sprague-Dawley rat urine; type: ADME, organism-based; settings: in vivo
[27] = Antitumor activity against human U87MG cells xenografted in mouse assessed as tumor growth inhibition at 60 mg/kg, po administered QD for 2 weeks relative to vehicle-treated control; type: functional, U-87MG ATCC; settings: U-87 MG, 336 h, read-out: TGI
Outline: (§4)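 Mice bearing established U87-MG tumours dosed orally with vehicle or compound at 10, 30 or 60 mg/kg QD or 30 mg/kg BID for 2 weeks. Tumour volume (mm3) tracked, mean ± SE, n = 10. TGI relative to vehicle controls; significance by repeated-measures ANOVA followed by Dunnett's test.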

Mus musculus [28] = assay: Toxicity in mouse assessed weight loss at 100 mg/kg, po administered QD for 7 days measured on day 3 relative to vehicle-treated control; type: organism-based; parameters: dose 100 mg/kg, route oral; settings: in vivo, 168 h
Outline: (§5)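 Seven-day tolerability study in mice, n = 5 per group. Oral dosing QD at 60 or 100 mg/kg. Body weight monitored; animals with average weight loss >20% removed from study.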

[29] = Clearance in rat at 1 mg/kg, iv; type: ADME, organism-based; parameters: dose 1 mg/kg, route intravenous; settings: in vivo
Mus musculus [30] = assay: Inhibition of PI3Kalpha in po dosed mouse assessed as inhibition of HGF-induced AKT Thr308-phosphorylation in liver tissue after 6 hrs; type: functional, organism-based
Outline: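 Single oral dose to mice of vehicle (50% PEG400, 1% Pluronic F68, pH 2.2 with MSA) or compound at 10, 30 or 100 mg/kg, n = 3 per dose. HGF-stimulated liver taken at 6 h; pAKT (S473, T308) and pS6RP measured in lysate by MSD assay. Plasma drug levels measured. Factorial ANOVA versus vehicle, then Dunnett's test.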

[31] = Antitumor activity against human U87MG cells xenografted in mouse assessed as tumor growth inhibition at 30 mg/kg, po administered BID for 2 weeks relative to vehicle-treated control; type: functional, U-87MG ATCC; settings: U-87 MG, 336 h, read-out: TGI; outline: as §4
[32] = Drug excretion in iv dosed Sprague-Dawley rat urine; type: ADME, organism-based; settings: in vivo
U-87MG ATCC [33] = assay: Antitumor activity against human U87MG cells xenografted in po dosed mouse assessed as tumor growth inhibition administered QD for 2 weeks; type: functional, organism-based; outline: as §4
[34] = Inhibition of mTORC2-mediated AKT Ser473-phosphorylation in human U87 cells; type: cell-based, U-87MG ATCC; settings: U-87 MG
Outline: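 Cell assay in U87 cells measuring pAKT (S473), n ≥ 2.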

Mus musculus [35] = organism: Mus musculus; assay: animal or person; settings: Liver, 6 h; remark: listed apart in the source
Rattus norvegicus [36] = assay: Drug metabolism in po dosed Sprague-Dawley rat assessed as triazine amine glucuronide derivative; type: ADME, organism-based; settings: in vivo
Rattus norvegicus [37] = assay: Drug metabolism in po dosed Sprague-Dawley rat assessed as pyrazole glucuronide derivative; type: ADME, organism-based; settings: in vivo
[38] = Volume of distribution at steady state in rat at 1 mg/kg, iv; type: ADME, organism-based; parameters: dose 1 mg/kg, route intravenous; settings: in vivo, read-out: Vdss
Mus musculus [39] = assay: Inhibition of mTORC1 in po dosed mouse assessed as inhibition of HGF-induced pS6-phosphorylation in liver tissue at 100 mg/kg, po measured at 24 hrs; type: functional, organism-based; parameters: dose 100 mg/kg; outline: as §3
Rattus norvegicus [40] = assay: Drug metabolism in po dosed Sprague-Dawley rat assessed as imidazopyridine oxidation; type: ADME, organism-based; settings: in vivo
Mus musculus [41] = assay: Toxicity in mouse assessed adverse effects at 60 mg/kg, po administered QD for 7 days relative to vehicle-treated control; type: organism-based; parameters: dose 60 mg/kg, route oral; settings: in vivo, 168 h; outline: as §5
U-87MG ATCC [42] = assay: Antitumor activity against human U87MG cells xenografted in po dosed mouse assessed as tumor growth inhibition administered BID for 2 weeks; type: functional, organism-based; outline: as §4
[43] = Half life in rat at 1 mg/kg, iv; type: ADME, organism-based; parameters: dose 1 mg/kg, route intravenous; settings: in vivo
Mus musculus [44] = assay: Inhibition of mTORC2 in po dosed mouse assessed as inhibition of HGF-induced AKT Ser473-phosphorylation in liver tissue at 100 mg/kg, po measured at 24 hrs; type: functional, organism-based; parameters: dose 100 mg/kg; outline: as §3
Mus musculus [45] = assay: Inhibition of PI3Kalpha in po dosed mouse assessed as inhibition of HGF-induced AKT Thr308-phosphorylation in liver tissue at 100 mg/kg, po measured at 24 hrs; type: functional, organism-based; parameters: dose 100 mg/kg; outline: as §3
Mus musculus [46] = assay: Inhibition of mTORC2 in po dosed mouse assessed as inhibition of HGF-induced AKT Ser473-phosphorylation in liver tissue at 100 mg/kg, po measured at >8 hrs; type: functional, organism-based; parameters: dose 100 mg/kg; outline: as §3
Mus musculus [47] = assay: Inhibition of PI3Kalpha in po dosed mouse assessed as inhibition of HGF-induced AKT Thr308-phosphorylation in liver tissue at 100 mg/kg, po measured at >8 hrs; type: functional, organism-based; parameters: dose 100 mg/kg; outline: as §3
Rattus norvegicus [48] = organism: Rattus norvegicus; assay: Unbound clearance in rat; type: ADME, organism-based; settings: in vivo
[49] = Clearance in rat at 0.3 mg/kg, iv; type: ADME, organism-based; parameters: dose 0.3 mg/kg, route intravenous; settings: in vivo
Outline: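 Rat IV pharmacokinetics at 0.3 mpk, formulation 100% DMSO.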

[50] = Oral bioavailability in rat at 2 mg/kg; type: ADME, organism-based; settings: in vivo

Cc1nc(N)nc(-n2c(Nc3ccn[nH]3)nc3ccccc32)n1
solubility ([1]; buffer): 3.7 µg/mL (≈ 12 µM)
bioavailability [2]: 6%
efflux ratio [3]: 1.7
Papp A→B [4]: 20.3 ×10⁻⁶ cm/s
IC50 [5]: 23 nM
solubility [6]: 8.4 µg/mL (≈ 27.3 µM)
Papp B→A [7]: 35.4 ×10⁻⁶ cm/s
solubility [8]: 8.4 µg/mL (≈ 27.3 µM)
IC50 [9]: 166 nM

Cc1nc(Nc2ccc(N3CCOCC3)nn2)cc(-c2c(Nc3ccn[nH]3)nc3cccnn23)n1
clearance [10]: 41.7 mL/min/kg
bioavailability [11]: 7%
IC50 [12]: 309 nM
IC50 [13]: 256 nM
IC50 [5]: 35 nM
half-life [14]: 95.4 min
Vd [15]: 3.9 L/kg
solubility [8]: 98 µg/mL (≈ 208 µM)

CC(=O)Nc1cc(-c2c(Nc3ccn(C)n3)nc3ccc(-c4cccnc4C)cn23)nc(C)n1
CL (Rattus norvegicus [16]): 10 mL/min/kg
AUC (Rattus norvegicus [17]): 7.6 µM·h
IC50 [12]: 230 nM
IC50 [13]: 4290 nM
IC50 [5]: 15 nM
half-life [14]: 168 min
Vd [15]: 1.7 L/kg
bioavailability [18]: 38%
fraction unbound [19]: 0.025

Cc1nc(N)nc(-c2c(Nc3cc[nH]n3)nc3ccccn23)n1
inhibition (Mus musculus [20]): Active
microsomal CLint [21]: 24 µL/min/mg
clearance [10]: 30 mL/min/kg
AUC [22]: 1.8 µM·h
solubility ([1]; 0.01 N HCl, read-out: solubility): > 200 µg/mL
bioavailability [2]: 24%
microsomal CLint [23]: 29 µL/min/mg
IC50 (Mus musculus [24]): 53 nM
IC50 [25]: 1130 nM
efflux ratio [3]: 2.4
Drug excretion [26]: Active
inhibition in vivo at 60 mg/kg [27]: 82%
Activity (Mus musculus [28]): > 20%
clearance [29]: 30 mL/min/kg
inhibition (Mus musculus [30]): Dose-dependent effect
Papp A→B [4]: 13.8 ×10⁻⁶ cm/s
inhibition in vivo at 30 mg/kg [31]: 84%
IC50 [12]: 162 nM
IC50 [13]: 590 nM
Drug excretion [32]: Active
TGI (U-87MG ATCC [33]): Dose-dependent effect
IC50 [34]: 19 nM
IC50 (Mus musculus [35]): 71 nM
Drug metabolism (Rattus norvegicus [36]): Active
half-life [14]: 26.4 min
Drug metabolism (Rattus norvegicus [37]): Active
Vd [38]: 1.1 L/kg
inhibition (Mus musculus [39]): inactive
Drug metabolism (Rattus norvegicus [40]): Active
solubility [6]: 6.3 µg/mL (≈ 20.5 µM)
Activity (Mus musculus [41]): Non-toxic
Vd [15]: 1.14 L/kg
Papp B→A [7]: 33.7 ×10⁻⁶ cm/s
TGI (U-87MG ATCC [42]): Dose-dependent effect
solubility [8]: 27 µg/mL (≈ 87.9 µM)
half-life [43]: 27 min
inhibition (Mus musculus [44]): inactive
bioavailability [18]: 24%
inhibition (Mus musculus [45]): inactive
inhibition (Mus musculus [46]): Active
fraction unbound [19]: 0.023
IC50 [9]: 69 nM
inhibition (Mus musculus [47]): Active

Cc1nc(N)cc(-c2c(Nc3cc[nH]n3)nc3cccnn23)n1
clearance [10]: 38.3 mL/min/kg
AUC [22]: 1 µM·h
CL free (Rattus norvegicus [48]): 435 mL/min/kg
IC50 [12]: 210 nM
IC50 [13]: 763 nM
IC50 [5]: 13 nM
half-life [14]: 51 min
Vd [15]: 2 L/kg
solubility [8]: 150 µg/mL (≈ 488 µM)
bioavailability [18]: 100%
fraction unbound [19]: 0.088

Cc1nc(N)cc(-c2c(Nc3cc[nH]n3)nc3ccccn23)n1
CL free (Rattus norvegicus [48]): 515 mL/min/kg
clearance [49]: 68.3 mL/min/kg
IC50 [12]: 507 nM
IC50 [13]: 5840 nM
IC50 [5]: 65 nM
half-life [14]: 15 min
Vd [15]: 1.2 L/kg
solubility [8]: 162 µg/mL (≈ 529 µM)
bioavailability [50]: 2%
